Measurements taken from ChEMBL document CHEMBL2429718, “MT-Stabilizer, Dictyostatin, Exhibits Prolonged Brain Retention and Activity: Potential Therapeutic Implications” (ACS Med Chem Lett, 2013).
Activity calls are given as the source filed them. The calls are words filed in the database; no cut-off is given here.

Columns and labels:
[1] = system: Brain; experiment: Stabilization of microtubule brain in CD1 mouse assessed as increase in acetylated alpha-tubulin at 5 mg/kg, ip administered as single dose measured after 7 days relative to vehicle-treated control; format: functional, organism-based; parameters: dose 5 mg/kg
Summary of the method: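 Wild-type mice received one i.p. dose of 5 mg/kg, with DMSO as vehicle control, and 3 mice per treatment. Brains were collected 7 days later and the acetylated α-tubulin to α-tubulin ratio was measured. The mean ratio of treated mice was normalized to that of vehicle-treated mice.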

[2] = Fraction unbound in CD1 mouse brain at 5 mg/kg, ip administered as single dose; format: ADME, organism-based; parameters: dose 5 mg/kg, route intraperitoneal; settings: in vivo
[3] = AUC (0.5 to 16 hrs) in CD1 mouse brain at 5 mg/kg, ip administered as single dose at 4 hrs; format: ADME, organism-based; parameters: time 0.5-16 hr, dose 5 mg/kg, route intraperitoneal
[4] = Drug uptake in CD1 mouse brain at 5 mg/kg, ip administered as single dose at 4 hrs; format: ADME, organism-based; parameters: dose 5 mg/kg, route intraperitoneal; settings: read-out: Drug uptake
Summary of the method: (§1)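 CD1 mice received one i.p. dose of 5 mg/kg. Blood and brain were taken from groups of animals at several times after dosing, with n = 3 mice per time point, and compound levels were measured in plasma and brain. Exposure was expressed as AUC over 0.25–4 h. Concentrations at 4 h and 16 h are given as mean ± SD.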

[5] = Drug uptake in CD1 mouse brain at 5 mg/kg, ip administered as single dose at 16 hrs; format: ADME, organism-based; parameters: dose 5 mg/kg, route intraperitoneal; settings: read-out: Drug uptake; summary of the method: as §1
[6] = (§2) Plasma concentration in CD1 mouse at 5 mg/kg, ip administered as single dose at 16 hrs; format: ADME, organism-based; parameters: dose 5 mg/kg, route intraperitoneal; settings: CD1, mouse, plasma; summary of the method: as §1
[7] = AUC (0.25 to 4 hrs) in CD1 mouse plasma at 5 mg/kg, ip administered as single dose at 4 hrs; format: ADME, organism-based; parameters: time 0.25-4 hr, dose 5 mg/kg, route intraperitoneal; summary of the method: as §1
[8] = Plasma concentration in CD1 mouse at 5 mg/kg, ip administered as single dose at 4 hrs; format: ADME, organism-based; parameters: dose 5 mg/kg, route intraperitoneal; summary of the method: as §1
[9] = system: Plasma; experiment: Fraction unbound in CD1 mouse plasma at 5 mg/kg, ip dministered as single dose; format: ADME, organism-based; parameters: dose 5 mg/kg, route intraperitoneal; settings: in vivo
[10] = system: HEK293; experiment: Stabilization of microtubule in HEK293 cells assessed as increase in acetylated alpha-tubulin at 1to 10 nM after 4 hrs by ELISA; format: cell-based; settings: Homo sapiens
Summary of the method: (§3)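 In HEK293 cells, microtubule stabilization was read as compound-induced elevation of acetylated α-tubulin. Compounds were tested across a concentration series that included 1, 10 and 100 nM, with n = 4 per condition. Values are given as mean ± SEM.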

[11] = system: HEK293; experiment: Stabilization of microtubule in HEK293 cells assessed as increase in acetylated alpha-tubulin after 4 hrs by ELISA; format: cell-based; settings: Homo sapiens; summary of the method: as §3
[12] = AUC (0.25 to 4 hrs) in CD1 mouse brain at 5 mg/kg, ip administered as single dose at 4 hrs; format: ADME, organism-based; parameters: time upper 4 hr, time lower 0.25 hr, dose 5 mg/kg, route intraperitoneal; summary of the method: as §1
[13] = system: Plasma; experiment: as §2; format: ADME, organism-based; parameters: dose 5 mg/kg, route intraperitoneal; settings: mouse, in vivo, 16 h, BLD = below limit of detection; summary of the method: as §1
[14] = system: HEK293; experiment: Stabilization of microtubule in HEK293 cells assessed as increase in acetylated alpha-tubulin at 100 nM after 4 hrs by ELISA; format: cell-based; settings: Homo sapiens; summary of the method: as §3

Compound | Activity [1] | Fu [2] | AUC(0-t) [3] | concentration at 4 h [4] | concentration at 16 h [5] | concentration at 16 h [6] | AUC(0-t) at 4 h [7] | concentration at 4 h [8] | Fu [9] | Activity [10] | Activity [11] | AUC(0-t) at 4 h [12] | Cp [13] | Activity [14]
C=C/C=C\[C@H](C)[C@@H]1OC(=O)/C=C\C=C\[C@@H](C)[C@@H](O)C[C@H](O)/C=C\[C@H](C)[C@H](O)[C@@H](C)C[C@@H](C)CC[C@@H](O)[C@@H]1C [DICTYOSTATIN] | Active | 0.5% | 6.25 µM·h | 412 nM | 383 nM | 77 nM | 5.54 µM·h | 83 nM | 0.9% | Active | Dose-dependent effect |  |  | 
C=C/C=C\[C@H](C)[C@H](OC(N)=O)[C@@H](C)[C@H](O)[C@@H](C)C/C(C)=C\[C@H](C)[C@@H](O)[C@@H](C)/C=C\[C@@H](O)C[C@@H]1OC(=O)[C@H](C)[C@@H](O)[C@H]1C [DISERMOLIDE] |  |  |  |  |  |  | 0.439 µM·h |  |  |  | Dose-dependent effect | 0.112 µM·h |  | 
C/C1=C/C[C@@H](/C(C)=C/c2csc(C)n2)OC(=O)C[C@H](O)C(C)(C)C(=O)[C@H](C)[C@@H](O)[C@@H](C)CCC1 [EPOTHILONE D] |  |  |  | 161 nM | 111 nM |  |  | 19 nM |  |  | Dose-dependent effect |  | BLD | Active
